For four compounds, IC50, Activity and CC50 results are on record in ChEMBL document CHEMBL1151818, “Antimalarial peptides from marine cyanobacteria: isolation and structural elucidation of gallinamide A” (J Nat Prod, 2009).

Active and inactive are the calls of the source. No cut-off for these calls is given here. Non-standard residues stand in square brackets, D forms with d. Residues, ends and D or L forms follow the SMILES beside them. *: point of attachment. X1 = COC1=CC(=O)N(C(=O)[C@@H](O*)C(C)C)[C@H]1Cc1ccccc1; NMe2Val = CC(C)[C@@H](C(=O)*)N(C)C; NMeV = CN[C@H](C(=O)O)C(C)C

Data set [1] relates to Trypanosoma cruzi. Nature of the data set: Antitrypanosomal activity against Trypanosoma cruzi at 16.9 uM. In kind it is functional, organism-based. The essentials:
(§1)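 In vitro assay; 16.9 µM was the highest concentration tested.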

Data set [2] deals with Plasmodium falciparum. As to the kind of experiment: Antimalarial activity against chloroquine-resistant Plasmodium falciparum W2. Format: functional, organism-based.
The test system of data set [3] is NCI-H460. Nature of the data set: Cytotoxicity against human NCI-H460 cells. Format: functional. The note with it: read-out: TC50 (the source's name). The essentials:
as §1

The nature of data set [4]: Cytotoxicity against african green monkey Vero cells. Particulars: chlorocebus sabaeus, read-out: TC50 (the source's name). In kind it is cell-based.
The subject of data set [5] is Leishmania donovani. As to the kind of experiment: Antileishmanial activity against Leishmania donovani. Format: functional, organism-based.
Data set [6] has as its system NCI-H460. Nature of the data set: Cytotoxicity against human NCI-H460 cells at 16.9 uM. In kind it is functional, cell-based. The essentials:
as §1

In data set [7] the test system is N2a. As to the kind of experiment: Cytotoxicity against mouse Neuro2a cells at 16.9 uM. Format: functional, cell-based. The procedure, abridged:
as §1

As usually defined, the IC50 is the concentration at which inhibition is half-maximal. Compound `CC1CS(=O)(=O)CCN1/N=C/c1ccc([N+](=O)[O-])o1` (stereo not given) [NIFURTIMOX] displayed an IC50 in data set [1] of 13.5 µM.

Regarding `COC1=CC(=O)N(C(=O)[C@@H](OC(=O)[C@@H]2CCCN2C(=O)[C@@H]2CCCN2C(=O)[C@H](C(C)C)N(C)C(=O)[C@@H](NC(=O)[C@H](C(C)C)N(C)C)C(C)C)C(C)C)[C@H]1Cc1ccccc1` [DOLASTATIN 15] (NMe2Val-V[NMeV]PP-X1), the result in data set [2] was Active. Besides, the CC50 in data set [3] was 0.0024 µM.

As to `CC[C@H](C)[C@@H](C(=O)O[C@@H](CC(C)C)C(=O)N[C@@H](CC(C)C)C(=O)N[C@@H](C)/C=C/C(=O)N1C(=O)C=C(OC)[C@@H]1C)N(C)C` [GALLINAMIDE A], the IC50 was 8.4 µM in data set [2], 9.3 µM in data set [5] and over 16.9 µM in data set [1]. Besides, the CC50 in data set [4] was 10.4 µM. The result in data set [6] and in data set [7] was inactive.

In the case of `C[C@@H]1[C@H](O)[C@@H](C)/C=C/C=C/C=C/C=C/C=C/C=C/C=C/[C@H](O[C@@H]2O[C@H](C)[C@@H](O)[C@H](N)[C@@H]2O)C[C@@H]2O[C@](O)(C[C@@H](O)C[C@@H](O)[C@H](O)CC[C@@H](O)C[C@@H](O)CC(=O)O[C@H]1C)C[C@H](O)[C@H]2C(=O)O` [AMPHOTERICIN B], the IC50 in data set [5] came to 0.103 µM.
